Source: ChEMBL document CHEMBL1921692 (J Med Chem, 2011)
≈ marks a conversion by molar mass, not a printed value. Calls of active or inactive are those of the source.

Key:
[1] = biological target: T1, Growth hormone secretagogue receptor type 1 (Homo sapiens, UniProt Q92847); assay: Displacement of [125I-His9]-ghrelin from human GRLN receptor by radioligand binding assay
How it was run: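 Competitive binding on isolated membranes expressing GRLN, with 125I-His-9 octanoylated ghrelin as radioligand.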

[2] = biological target: T1, Growth hormone secretagogue receptor type 1; assay: Agonist activity at human GRLN receptor expressed in HEK293 cells assessed as calcium binding by Ca2+ bioluminescence aequorin assay; format: functional, cell-based
How it was run: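 HEK-293 cells expressing human GRLN. Ca2+ bioluminescence read out by aequorin. Duplicate samples, maximum tolerated interassay variability ±10%. Full agonism defined as maximal response >70% of that of octanoylated human ghrelin.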

[3] = Elimination half life in Sprague-Dawley rat at 2 m/kg, iv; format: ADME, organism-based; conditions: in vivo, read-out: beta t1/2
[4] = Volume of distribution at steady state in Sprague-Dawley rat at 2 m/kg, iv; format: ADME, organism-based; conditions: in vivo, read-out: Vdss
[5] = Clearance in Sprague-Dawley rat at 2 m/kg, iv; format: ADME, organism-based; conditions: in vivo
[6] = Aqueous solubility of the compound; format: physicochemical
Rattus norvegicus [7] = assay: Induction of gastric emptying in overnight-fasted iv dosed Wistar rat measured after 15 mins by […] analysis; format: functional, organism-based, Stomach
How it was run: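 Overnight-fasted male Wistar rats (200 ± 20 g), N = 5 per point. Compound given IV in 9% 2-hydroxypropyl-β-cyclodextrin together with an oral 2% methylcellulose meal containing 0.05% phenol red (2 mL). Sacrifice 15 min later; phenol red left in stomach read at 560 nm. […] Metoclopramide positive control at 10 mg/kg IV.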

Rattus norvegicus [8] = assay: Induction of gastric emptying in overnight-fasted po dosed Wistar rat administered 30 mins prior methylcellulose meal by […] analysis; format: functional, organism-based; conditions: Stomach
[9] = Cmax in Sprague-Dawley rat at 8 mg/kg, po; format: ADME, organism-based; parameters: dose 8 mg/kg, route oral; conditions: in vivo
How it was run: (§1)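 Male Sprague−Dawley rats (250 ± 20 g), 3 per compound in a single experiment, gavage 8 mg/kg in physiological saline. Blood taken at 12 time points over 6 h into K3EDTA tubes. Plasma stored at −20 °C, assayed by LC-MS/MS, noncompartmental analysis.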

[10] = AUC (0 to infinity) in Sprague-Dawley rat at 8 mg/kg, po; format: ADME, organism-based; parameters: time infinity, dose 8 mg/kg, route oral; conditions: plasma; how it was run: as §1
[11] = Permeability across mucosal to serosal side in human Caco2 cells; format: ADME, cell-based; conditions: Caco-2, read-out: permeability
[12] = Permeability across serosal to mucosal side human Caco2 cells; format: ADME, cell-based; conditions: Caco-2, read-out: permeability
[13] = Drug metabolism in rat liver microsomes after 15 mins; format: ADME, Microsome; conditions: read-out: Drug metabolism
[14] = Half life in human liver microsomes; format: ADME, Microsome
[15] = Oral bioavailability in Sprague-Dawley rat at 8 mg/kg; conditions: in vivo
[16] = biological target: T1, Growth hormone secretagogue receptor type 1; assay: Partial agonist activity at GRLN receptor at 3 uM by aequorin assay; format: functional
How it was run: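 Aequorin Ca2+ bioluminescence in HEK-293 cells expressing human GRLN. Response at a 3 μM test concentration expressed relative to the maximal response to octanoylated human ghrelin.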

[17] = Dissociation constant, pKa of the compound; format: physicochemical

T1 sequence (Q92847 whole entry): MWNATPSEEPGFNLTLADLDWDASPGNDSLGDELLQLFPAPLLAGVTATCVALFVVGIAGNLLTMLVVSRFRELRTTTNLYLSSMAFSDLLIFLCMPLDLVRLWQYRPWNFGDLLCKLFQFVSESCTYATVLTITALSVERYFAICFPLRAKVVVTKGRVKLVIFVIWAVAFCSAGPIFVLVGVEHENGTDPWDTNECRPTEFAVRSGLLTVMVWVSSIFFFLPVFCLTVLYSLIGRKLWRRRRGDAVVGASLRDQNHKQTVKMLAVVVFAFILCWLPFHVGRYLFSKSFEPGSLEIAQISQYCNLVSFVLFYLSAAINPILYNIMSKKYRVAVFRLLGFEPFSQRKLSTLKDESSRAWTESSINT

Row | Compound | Ki [1] | EC50 [2] | also measured
1 | C[C@@H]1C(=O)N[C@H](Cc2cccc(F)c2)C(=O)NCCCc2ccccc2OCCN[C@@H](C2CC2)C(=O)N1C | 21 nM |  | 
2 | CC1COc2ccccc2CCCNC(=O)[C@@H](Cc2ccc(F)cc2)NC(=O)[C@@H](C)N(C)C(=O)[C@H](C2CC2)N1 (mixture of isomers) | 9 nM | 760 nM | 
3 | CC[C@H](C)[C@@H]1NC[C@@H](C)Oc2ccccc2CCCNC(=O)[C@@H](Cc2ccc(F)cc2)NC(=O)[C@@H](C)N(C)C1=O | 32 nM |  | half-life [3]: 44 min; Vd [4]: 2.5 L/kg; clearance [5]: 40 mL/min/kg; solubility [6]: 100 µg/mL (≈ 180 µM)
4 | CCC[C@@H]1NCCOc2ccccc2CCCNC(=O)[C@@H](Cc2ccccc2)NC(=O)[C@@H](C)NC1=O | 500 nM |  | 
5 | CCCCCCCC(=O)OC[C@H](NC(=O)CNC(=O)[C@@H](N)CCCNC(=N)N)C(=O)N[C@@H](CO)C(=O)N[C@@H](Cc1ccccc1)C(=O)N[C@@H](CC(C)C)C(=O)N[C@@H](CO)C(=O)N1CCC[C@H]1C(=O)N[C@@H](CCC(=O)O)C(=O)N[C@@H](Cc1cnc[nH]1)C(=O)N[C@@H](CCC(N)=O)C(=O)N[C@@H](CCCCN)C(=O)N[C@@H](C)C(=O)N[C@@H](CCC(N)=O)C(=O)N[C@@H](CCC(N)=O)C(=O)N[C@@H](CCCNC(=N)N)C(=O)N[C@@H](CCCCN)C(=O)N[C@@H](CCC(=O)O)C(=O)N[C@@H](CO)C(=O)N[C@@H](CCCCN)C(=O)N[C@@H](CCCCN)C(=O)N1CCC[C@H]1C(=O)N1CCC[C@H]1C(=O)N[C@@H](C)C(=O)N[C@@H](CCCCN)C(=O)N[C@@H](CC(C)C)C(=O)N[C@@H](CCC(N)=O)C(=O)N1CCC[C@H]1C(=O)O [GHRELIN] |  |  | EC50 (Rattus norvegicus [7]): 0.04 mg/kg; Activity (Rattus norvegicus [8]): inactive
6 | CC[C@H](C)[C@@H]1NC[C@@H](C)Oc2ccccc2CCCNC(=O)[C@@H](Cc2ccccc2)NC(=O)[C@@H](C(C)C)NC1=O | 380 nM |  | 
7 | CC[C@H](C)[C@@H]1NCCOc2ccccc2CCCNC(=O)[C@@H](Cc2ccc(Cl)cc2)NC(=O)[C@@H](C)N(C)C1=O | 0.35 nM | 20 nM | Cmax [9]: 60 nM; AUC(0-inf) [10]: 0.0585 µM·h; half-life [3]: 33 min; Vd [4]: 3.2 L/kg; Papp A→B [11]: 14 ×10⁻⁶ cm/s; Papp B→A [12]: 15 ×10⁻⁶ cm/s; metabolised at […] [13]: 86%; half-life [14]: 5 min; EC50 (Rattus norvegicus [7]): 0.39 mg/kg; Activity (Rattus norvegicus [8]): inactive; bioavailability [15]: 3%
8 | CC[C@H](C)[C@@H]1NCCCc2ccccc2CCCCNC(=O)[C@@H](Cc2ccccc2)NC(=O)[C@@H](C)N(C)C1=O | 78 nM | 360 nM | 
9 | C[C@@H]1CN[C@@H](C2CCCCC2)C(=O)N(C)[C@H](C)C(=O)N[C@H](Cc2ccc(F)cc2)C(=O)NCCCc2ccccc2O1 | 0.38 nM | 49 nM | half-life [3]: 74 min; Vd [4]: 4.7 L/kg; clearance [5]: 43 mL/min/kg; solubility [6]: ≤ 10 µg/mL
10 | CCC[C@@H]1NCCOc2ccccc2CCCNC(=O)[C@@H](Cc2ccc(O)cc2)NC(=O)CN(C)C1=O | 120 nM | 39 nM | 
11 | C[C@@H]1C(=O)N[C@H](Cc2ccc(F)cc2)C(=O)NCCCc2ccccc2OC(C)(C)CN[C@@H](C2CC2)C(=O)N1C | 12 nM |  | Activity [16]: 40%
12 | CCC[C@H]1NCCOc2ccccc2CCCNC(=O)[C@@H](Cc2ccccc2)NC(=O)CN(C)C1=O | 1200 nM |  | 
13 | C[C@@H]1CN[C@@H](C2CC2)C(=O)N(C)[C@H](C)C(=O)N[C@H](Cc2ccccc2)C(=O)NCCCc2ccccc2O1 | 34 nM |  | half-life [3]: 32 min; Vd [4]: 1.3 L/kg; clearance [5]: 25 mL/min/kg
14 | CC[C@H](C)[C@@H]1NCCCC/C=C/CCNC(=O)[C@@H](Cc2ccccc2)NC(=O)[C@@H](C)N(C)C1=O (mixture of isomers) | 160 nM | 310 nM | 
15 | C[C@@H]1C(=O)N[C@H](Cc2ccc(F)cc2)C(=O)NCCCc2ccccc2O[C@@H](C)CN[C@@H](C2CC2)C(=O)N1C | 56 nM | 26 nM | 
16 | C[C@@H]1C(=O)N[C@H](Cc2ccccc2)C(=O)NCCCc2ccccc2OCCN[C@@H](C2CC2)C(=O)N1C | 4.4 nM | 23 nM | pKa [17]: 6.72
17 | C[C@@H]1C(=O)N[C@H](Cc2ccc(C(F)(F)F)cc2)C(=O)NCCCc2ccccc2OCCN[C@@H](C2CC2)C(=O)N1C | 7 nM | 11 nM | 
18 | CCC[C@@H]1NCCOc2ccccc2CCCNC(=O)[C@@H](Cc2ccccc2)NC(=O)CN(C)C1=O | 68 nM |  | 
19 | Cc1ccc(C[C@H]2NC(=O)[C@@H](C)N(C)C(=O)[C@H](C3CC3)NCCOc3ccccc3CCCNC2=O)cc1 | 5 nM | 8.2 nM | 
20 | CC[C@H](C)[C@@H]1NCCOc2ccccc2CCCNC(=O)[C@@H](CCc2ccccc2)NC(=O)[C@@H](C)N(C)C1=O | 43 nM |  | 
21 | C[C@@H]1C(=O)N[C@H](Cc2ccc(F)cc2)C(=O)NCCCc2cccc3c2O[C@H](CC3)CN[C@@H](C2CC2)C(=O)N1C | 0.9 nM | 85 nM | half-life [3]: 59 min; Vd [4]: 1.1 L/kg; clearance [5]: 13 mL/min/kg
